Test results: ChEMBL document CHEMBL1123921, “Quinolonecarboxylic acids. 2. Synthesis and antibacterial evaluation of 7-oxo-2,3-dihydro-7H-pyrido[1,2,3-de][1,4]benzothiazine-6-carboxylic acids” (J Med Chem, 1987)
Converted amounts (≈) assume the structure as drawn.

Tests used:
[1] = Urinary clearance was determined in rat at 10 mg/kg intraperitoneal dosage; type: ADME, organism-based; parameters: dose 10 mg/kg, route intraperitoneal; settings: urine, ip, read-out: CL_renal (converted)
Outline: (§1)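 Fasted male Wistar rats (180–230 g) given the drug ip in carboxymethyl cellulose. Plasma and urine extracted with CHCl₃ from citrate buffer pH 6.2 with internal standard. Analysis by reverse-phase C-18 HPLC, 0.1% AcOH/MeOH gradient, 245 nm UV. Urinary clearance and total clearance derived as pharmacokinetic parameters.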

[2] = Peak plasma concentration at a dose of 20 mg/kg, oral route in monkey (Macaca fascicularis) suspended in carboxymethyl cellulose (CMC);Range is between (5.5-6); type: ADME, organism-based; parameters: dose 20 mg/kg, route oral; settings: cynomolgus monkey, read-out: Activity
Outline: (§2)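 Four male beagle dogs or two Macaca fascicularis monkeys dosed orally, suspended in carboxymethyl cellulose. Venous blood collected into heparinized tubes and plasma separated by low-speed centrifugation. Urine gathered in metabolic cages. Unchanged drug measured by C-18 HPLC (extraction, UV 245 nm).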

[3] = Peak plasma concentration at a dose of 200 mg/kg, oral route in human; type: ADME, organism-based; parameters: dose 200 mg/kg, route oral; settings: read-out: Activity
Outline: (§3)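 Four healthy volunteers of both sexes took oral capsules (100 mg units) at three dose levels. Venous blood drawn into heparinized tubes and plasma obtained by low-speed centrifugation. Urine collected. Unchanged drug in plasma and urine determined by C-18 HPLC after CHCl₃ extraction, with UV detection at 245 nm.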

[4] = Peak plasma concentration at a dose of 25 mg/kg, os route in rat suspended in carboxymethyl cellulose (CMC); type: ADME, organism-based; parameters: dose 25 mg/kg; settings: po, read-out: Activity
Outline: (§4)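 Fasted male Wistar rats (180–230 g) dosed orally, suspended in carboxymethyl cellulose. Plasma and urine assayed by HPLC: sample plus internal standard and citrate buffer (0.1 M, pH 6.2), extracted into CHCl₃, dried, redissolved in MeOH. Separation on C-18 with 0.1% AcOH/MeOH gradient, UV detection at 245 nm.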

[5] = Peak plasma concentration at a dose of 50 mg/kg, os route in rat suspended in carboxymethyl cellulose (CMC); type: ADME, organism-based; parameters: dose 50 mg/kg; settings: po, read-out: Activity
Outline: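 Fasted male Wistar rats (180–230 g), drug suspended in carboxymethyl cellulose, given orally or ip. Plasma (heparinized) and urine from metabolic cages were sampled at various times. The unchanged drug was measured by HPLC after CHCl3 extraction at pH 6.2 with an internal standard, on a C-18 column with an AcOH/MeOH gradient and UV detection at 245 nm. Interassay and intraassay variability was about 10%.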

[6] = Half life period was determined for the compound at 20 mg/kg concentration, oral route in monkey (Macaca fascicularis); type: ADME, organism-based; parameters: dose 20 mg/kg, route oral; settings: cynomolgus monkey, in vivo; outline: as §2
[7] = Half life period was determined for the compound at 100 mg/kg concentration, oral route in human; type: ADME, organism-based; parameters: dose 100 mg/kg, route oral; settings: in vivo; outline: as §3
Rattus norvegicus [8] = assay: Volume of distribution at a dose of 10 mg/kg, intraperitoneal route in rat suspended in carboxymethyl cellulose (CMC); type: ADME, organism-based; parameters: dose 10 mg/kg, route intraperitoneal; settings: in vivo, ip; outline: as §1
Rattus norvegicus [9] = assay: Volume of distribution at a dose of 25 mg/kg, intraperitoneal route in rat suspended in carboxymethyl cellulose (CMC); type: ADME, organism-based; parameters: dose 25 mg/kg, route intraperitoneal; settings: in vivo, ip; outline: as §1
[10] = Time taken for peak plasma concentration at a dose of 100 mg/kg, os route in rat suspended in carboxymethyl cellulose (CMC); type: ADME, organism-based; parameters: dose 100 mg/kg; settings: po; outline: as §4
[11] = Half life period was determined for the compound at 100 mg/kg concentration, os route; settings: in vivo, po
[12] = Peak plasma concentration at a dose of 100 mg/kg, oral route in human; type: ADME, organism-based; parameters: dose 100 mg/kg, route oral; settings: read-out: Activity; outline: as §3
[13] = Urinary excretion for the compound was evaluated as percent dose excreted at 25 mg/kg os dosage; type: ADME, organism-based; parameters: dose 25 mg/kg; settings: urine, po; outline: as §4
[14] = Urinary excretion for the compound was evaluated as percent dose excreted at 100 mg/kg oral dosage in human; type: ADME, organism-based; parameters: dose 100 mg/kg, route oral; settings: urine; outline: as §3
[15] = Time taken for peak plasma concentration at a dose of 50 mg/kg, os route in rat suspended in carboxymethyl cellulose (CMC); type: ADME, organism-based; parameters: dose 50 mg/kg; settings: po; outline: as §4
[16] = Tissue levels determined 1 hr after peroral dose of 50 mg/kg in heart; settings: po
Klebsiella pneumoniae = assay: In vitro antibacterial activity against clinical isolates of Klebsiella pneumoniae-4 (gram negative) by agar dilution assay.; type: functional
Outline: (§5)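 Agar dilution on Isosensitest agar; compound incorporated by twofold serial dilution. Overnight broth cultures delivered by multipoint inoculator at 10⁵ CFU per point. Plates read after 18 h at 37 °C. MIC taken as the lowest concentration giving complete growth inhibition.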

Pseudomonas aeruginosa = assay: In vitro antibacterial activity against clinical isolates of Pseudomonas aeruginosa 2437 (gram negative) by agar dilution assay.; type: functional; outline: as §5
Staphylococcus aureus = assay: In vitro antibacterial activity against clinical isolates of Staphylococcus aureus 18773 (gram-positive) by agar dilution assay.; type: functional; outline: as §5
[17] = Ratio of tissue (heart) levels to plasma levels after 1 hr of treatment; type: ADME
Outline: (§6)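 Male Wistar rats received 50 mg/kg po and were killed at 1 and 15 h. Tissue homogenates and plasma extracted with CHCl₃ after adding internal standard and pH 6.2 citrate buffer. Drug quantified by C-18 HPLC with UV at 245 nm. Tissue level divided by plasma level.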

[18] = Ratio of tissue (kidney) levels to plasma levels after 15 hr of treatment; type: ADME; outline: as §6
[19] = Half life period was determined for the compound at 50 mg/kg concentration, os route; settings: in vivo, po
[20] = Ratio of tissue (heart) levels to plasma levels after 15 hr of treatment; type: ADME; outline: as §6
[21] = Half life period was determined for the compound at 20 mg/kg concentration, oral route in dog(beagle); type: ADME, organism-based, Canis lupus familiaris; parameters: dose 20 mg/kg, route oral; settings: in vivo; outline: as §2
[22] = Ratio of tissue (liver) levels to plasma levels after 15 hr of treatment; type: ADME; outline: as §6
in vivo = settings: heart, po, 50 mg/kg

For `CN1CCN(c2c(F)cc3c(=O)c(C(=O)O)cn4c3c2SCC4)CC1` [RUFLOXACIN], the CL renal [1] was 0.75 mL/min/kg, the Cmax [2] was 5500 ng/mL and the Cmax [3] was 1920 ng/mL. The Cmax [4] was 6000 ng/mL, the Cmax [5] was 8000 ng/mL and the half-life [6] was 50 h. For the same compound, the half-life [7] was 30 h, the Vd (Rattus norvegicus [8]) was 3 L/kg and the Vd (Rattus norvegicus [9]) was 3 L/kg. For the same compound, the Tmax [10] was 1 h, the half-life [11] was 8.7 h and the Cmax [12] was 1870 ng/mL. The dose excreted [13] was 24.5%, the dose excreted [14] was 45% and the Tmax [15] was 1 h. The concentration at 1 h [16] was 31000 ng/mL, the MIC (Klebsiella pneumoniae) was < 0.39 µg/mL and the MIC (Pseudomonas aeruginosa) was 12.5 µg/mL (≈ 34.4 µM). For the same compound, the MIC (Staphylococcus aureus) was 0.78 µg/mL (≈ 2.15 µM), the Kp at 1 h [17] was 3 and the Kp at 15 h [18] was 2.7. The half-life [19] was 8.7 h, the Kp at 15 h [20] was 1.7 and the half-life [21] was 12 h. It also gave a Kp at 15 h [22] of 3.7 and a concentration at 15 h (in vivo) of 5000 ng/mL.
